Compound activity: PubChem, The Scripps Research Institute Molecular Screening Center
FXN GAA850 act – activators of GAA850 frataxin (FXN) promoter; HEK293 lucGAA850 FXN promoter luciferase reporter, 24 h; percent of 10 µM SAHA response; activation, % at 6 µM; 360,000 compounds, 0.56% hits; AID 540364;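 active means activation above the average of all compounds screened plus 3 SD, cutoff fixed separately per campaign, cut at about 7.5% in these data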;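 further: 0% = DMSO wells and 100% = 10 µM SAHA wells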
proCasp7 act – counter-screen: procaspase-7 (human) activation; AID 463210; activation, % at 8.5 µM; P55210; recombinant procaspase-7, Ac-DEVD-pNA absorbance 405 nm; D23A/D198A/D206A triple mutant, cannot self-cleave; scale: DMSO 0, 5 µM enzyme 100; 330,000 compounds, 0.093% hits;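 active means percent activation above the screen-wide mean plus 3 SD, cut at about 25% in these data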
Target sequence (P55210 whole entry D23A/D198A/D206A): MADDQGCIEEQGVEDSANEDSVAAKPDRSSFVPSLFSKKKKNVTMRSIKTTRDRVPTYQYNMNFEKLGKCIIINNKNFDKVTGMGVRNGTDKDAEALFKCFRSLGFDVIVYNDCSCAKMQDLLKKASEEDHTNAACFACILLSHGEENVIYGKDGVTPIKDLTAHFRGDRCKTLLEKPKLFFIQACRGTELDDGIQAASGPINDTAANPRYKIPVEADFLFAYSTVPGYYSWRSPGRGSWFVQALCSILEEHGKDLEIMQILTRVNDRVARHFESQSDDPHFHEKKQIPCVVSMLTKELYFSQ
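System: Uncleavable procaspase-7 mutant enzyme; Amount: 2 µM procaspase-7 mutant as dispensed; Schedule: 1 h compound preincubation, 2 h substrate cleavage, 25 °C; Measured by: 405 nm absorbance of p-nitroaniline; Evaluation: percent activation from buffer-corrected 0–120 min absorbance change; Control set: low DMSO alone, high DMSO plus 5 µM PC-7.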
procasp3 activ – activators of human procaspase-3. P42574. recombinant procaspase-3 D3A, Ac-DEVD-pNA absorbance 405 nm. activation, % at 8.5 µM. 330,000 compounds, 0.11% hits;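 active means activation above the mean of all tested compounds plus 3 SD, cut at about 21% in these data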;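 further: 0% = DMSO alone and 100% = DMSO wells spiked with extra 5 µM PC-3 D3A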
Target sequence (P42574 whole entry D9A/D28A/D175A): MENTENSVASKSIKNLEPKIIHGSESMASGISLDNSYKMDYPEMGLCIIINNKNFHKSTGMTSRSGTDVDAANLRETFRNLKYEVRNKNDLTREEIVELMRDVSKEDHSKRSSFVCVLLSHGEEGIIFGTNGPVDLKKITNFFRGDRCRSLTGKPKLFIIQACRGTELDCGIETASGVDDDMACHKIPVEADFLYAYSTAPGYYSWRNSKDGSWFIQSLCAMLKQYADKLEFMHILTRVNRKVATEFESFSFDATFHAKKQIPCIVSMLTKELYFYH
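Evaluation: percent activation relative to control range; Material: Procaspase-3 D3A mutant, all three cleavage aspartates alanine; Compound: single dose, 8.5 µM nominal compound, 0.8% DMSO; Replication: one well per compound; Signal: absorbance at 405 nm, 0 and 120 min; Schedule: 1 h preincubation plus 2 h reaction at 25 °C.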
GAA30 counter – activates GAA30 frataxin promoter, counter-screen for GAA850 activators | AID 588350 | 1,900 compounds, 66% hits | shares compounds with FXN GAA850 act | HEK293 lucGAA30 FXN promoter luciferase, 24 h; DMSO = 0%, 5 µM ipriflavone = 100% | activation, % at 6 µM;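 active means mean activation above the mean of solvent-only control wells plus 3 SD, cut at about 22% in these data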;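 further: counterscreen of GAA850 promoter hits where activity marks nonselective or luminescence artifacts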
FXN GAA850 conf – confirmation of GAA850 frataxin (FXN) promoter activators | AID 588351 | HEK293 lucGAA850 FXN promoter luciferase reporter, 24 h; 100% = activation by SAHA | shares compounds with FXN GAA850 act | activation, % at 6 µM | 1,900 compounds, 86% hits;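 active means mean activation above a set limit taken from the primary screen, cut at about 8% in these data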;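 further: 0% = DMSO wells and 100% = 10 µM SAHA wells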
The depositor's hits bear a star; . = no result given. Compounds with a hit are over-represented: about 0.7% of the library has one in this group of screens.

SMILES	FXN GAA850 act	proCasp7 act	procasp3 activ	GAA30 counter	FXN GAA850 conf
CCCCCn1c(-c2ccco2)nc2nc3ccccc3nc21	0	7	5	.	.
CCOC(=O)Cn1ccc(NC(=O)COc2ccc(F)cc2)n1	-1	-7	-4	.	.
O=c1[nH]c2ccc(NCc3ccc(OCc4ccccc4Cl)cc3)cc2[nH]1	2	.	.	.	.
Cc1ccc(OCCn2cnc3c(N)ncnc32)cc1	8.0*	8	6	-8	9.8*
Cc1ccc(NC(=O)NC(=S)NC(=O)c2ccccc2)cc1	8.2*	5	-8	56*	24*
CN(c1ccccc1)c1nc2ccsc2c(=O)s1	7.7*	4	-11	94*	36*
CCc1ccc(N(CC(=O)NC)S(C)(=O)=O)cc1	-2	0	5	.	.
CCOC(=O)[C@H]1[C@H]2COc3ccccc3[C@@H]2N2C(=O)c3c(C)cc(C)cc3NC(=O)[C@@]12C	11*	-9	-4	28*	11*
Nc1ncnc2c1ncn2C1OC(C(=O)NC2CC2)C(O)C1O (stereo unspecified)	9.7*	-2	9	26*	15*
COc1ccc(CCN2CC(C(=O)N3CCSCC3)CCC2=O)cc1 (stereo unspecified)	-1	-7	-3	.	.
Cc1c(C(=O)NCc2ccco2)sc2nc(-c3ccccc3)cn12	18*	1	-2	56*	29*
C[C@H]1c2cccc(O)c2C(=O)C2C(=O)C3(O)C(=O)C(C(N)=O)C(=O)[C@@H](N(C)C)[C@@H]3[C@@H](O)[C@@H]21 (stereo partly specified)	14*	-3	7	41*	13*
COc1ccc(CNC(=O)COC(=O)c2cc(S(=O)(=O)N3CCOCC3)ccc2O)cc1OC	-1	-9	5	.	.
CCn1cc(Cl)c(C(=O)Nc2nccs2)n1	2	.	.	.	.
O=C(COC(=O)c1cc(S(=O)(=O)N2CCOCC2)c(Cl)cc1Cl)c1ccc[nH]1	1	6	-6	.	.
COc1ccc(-c2cc(C(F)(F)F)c(C#N)c(SCC(=O)O)n2)cc1	-1	5	14	.	.
CCOC(=O)/C(=N\Nc1ncnc2ccccc12)c1ccc(C)cc1	-1	2	-10	.	.
CCc1cc2ccc(C)cc2nc1SCC(=O)NC1CCCC1	-2	0	8	.	.
Cc1ccc(NC(=O)[C@@H]2CCCN2S(=O)(=O)c2ccc(Cl)cc2)cc1	0	13	0	.	.
COCCn1c(C)cc(C(=O)COC(=O)c2ccc3ncsc3c2)c1C	7.8*	6	3	93*	32*
COc1ccc(S(=O)(=O)N2CCN(C(=O)CCOc3ccccc3)CC2)cc1OC	1	-1	-7	.	.
Cc1cccc(C)c1NC(=O)C[N+](C)(C)CC(O)COc1cccc2ccccc12 (stereo unspecified)	0	9	-2	.	.
CC(C)(C)OC(=O)N1CCC(NC(=O)c2[nH]cnc2C(=O)Nc2ccccc2F)CC1	-1	.	.	.	.
O=C(NC(=S)Nc1ccccc1N1CCCC1)c1ccccc1[N+](=O)[O-]	3	15	1	.	.
CC(/C=C/c1ccc(OCc2ccccc2)cc1)=N\O	7.9*	-5	2	117*	38*
SMILES	FXN GAA850 act	proCasp7 act	procasp3 activ	GAA30 counter	FXN GAA850 conf
Cc1ccc(NC(=O)c2cc(N3C(=O)C=CC3=O)ccc2N2CCOCC2)cc1Cl	4	-30	-21	.	.
Cn1cc(C(=O)N2CCN(c3ccccc3)CC2)c(=O)c2cc(S(=O)(=O)N3CCOCC3)ccc21	-2	4	6	.	.
COc1ccc(-n2nc(C(=O)NCC(=O)NCc3ccc(F)cc3)c3ccccc3c2=O)cc1OC	1	-9	2	.	.
O=C(/C=C/c1cccnc1)c1ccc(NC(=O)c2cccc(Br)c2)cc1	5	-2	9	.	.
Cc1nnc(SCC(=O)Nc2cccc(Cl)c2)n1CC1CCCO1 (stereo unspecified)	0	2	-2	.	.
O=C(NCc1ccco1)c1ccc(Cn2c(=O)c3ccccc3n(Cc3cccc(Cl)c3)c2=O)cc1	11*	-5	2	13	6
Clc1ccc(N=C2SCC3CCCCN23)cc1 (stereo unspecified)	8.2*	0	-2	99*	42*
CC(=O)c1cnc2cc(-c3ccc(C)cc3)nn2c1C	11*	14	-3	128*	42*
CCC(=O)N1CCN(c2ccc(Cl)cc2NC(=O)c2ccc([N+](=O)[O-])o2)CC1	2	-9	3	.	.
CCN(CC)Cc1c(O)c(Cl)cc2c(C)cc(=O)oc12	2	.	.	.	.
O=C(COC(=O)c1nn(CCO)c(=O)c2ccccc12)Nc1ccc(Cl)c(Cl)c1	1	9	5	.	.
COc1ccc(-c2oc3ccccc3c(=O)c2OC(C)=O)cc1	7	-10	-7	.	.
COc1ccccc1[C@H]1C(c2cccc(Cl)c2)=NN(c2ccccc2)[C@@H]1CO	1	-19	17	.	.
c1ccc(C2=Nn3c(nnc3-c3cc(-c4ccccc4)n[nH]3)SC2)cc1	8.3*	-11	-2	41*	23*
Nc1ccc2nc(-c3ccccc3)c(-c3ccccc3)nc2c1	14*	-4	-9	-5	11*
Cc1onc(-c2ccccc2)c1C(=O)OCC(=O)NC(=O)c1ccccc1	1	9	13	.	.
Fc1ccc(CSc2ncnc3scc(-c4ccccc4)c23)cc1	8.9*	-10	0	22*	14*
CC1(C)Cc2c(c(N3CCOCC3)nc3sc(C(N)=O)c(N)c23)CO1	0	-10	5	.	.
C[C@H](CO)N1C[C@H](C)[C@H](CN(C)Cc2ccncc2)Oc2ccc(NC(=O)Nc3ccc(C(F)(F)F)cc3)cc2CC1=O	-3	10	2	.	.
O=C1c2ccccc2C(=O)N1CCC#Cc1ccc2cc(CCCO)oc(=O)c2c1	3	-11	4	.	.
COc1ccc2[nH]c3c(C)c4ccncc4c(C)c3c2c1	12*	-3	-4	-25	64*
CCCc1cc(=O)[nH]c2nnc(SCC(=O)NC3CCCCC3)n12	0	0	2	.	.
O=C(c1cc2cc(Cl)ccc2oc1=O)N1CCOCC1	-2	-8	6	.	.
COc1cccc(CNC(=O)Cn2cc3c(n2)CCCC3)c1	16*	10	-4	23*	10*
